# Data: ChEMBL document CHEMBL1125564, “Selective, centrally acting serotonin 5-HT2 antagonists. 2. Substituted 3-(4-fluorophenyl)-1H-indoles” (J Med Chem, 1992)
# What was measured:
# [1] = target: Serotonin 2 (5-HT2) receptor (Rattus norvegicus, UniProt P30994+P08909+P14842); test: Displacement of [3H]ketanserin from 5-hydroxytryptamine 2 receptor in rat cortical membranes; type: cell membranes, Membrane
# Outline: (§1)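 Two full concentration curves per compound, five concentrations in triplicate covering three decades. IC50 read from log-concentration curves, given as logarithmic mean of at least two determinations. Ratios beyond 3 × SD prompted extra runs, with outliers discarded.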
# [2] = target: T1, Alpha-1A adrenergic receptor (Rattus norvegicus, UniProt P43140); test: Displacement of [3H]prazosin from Alpha-1 adrenergic receptor in whole rat brain membranes; type: cell membranes; outline: as §1
# T1 sequence (P43140 whole entry): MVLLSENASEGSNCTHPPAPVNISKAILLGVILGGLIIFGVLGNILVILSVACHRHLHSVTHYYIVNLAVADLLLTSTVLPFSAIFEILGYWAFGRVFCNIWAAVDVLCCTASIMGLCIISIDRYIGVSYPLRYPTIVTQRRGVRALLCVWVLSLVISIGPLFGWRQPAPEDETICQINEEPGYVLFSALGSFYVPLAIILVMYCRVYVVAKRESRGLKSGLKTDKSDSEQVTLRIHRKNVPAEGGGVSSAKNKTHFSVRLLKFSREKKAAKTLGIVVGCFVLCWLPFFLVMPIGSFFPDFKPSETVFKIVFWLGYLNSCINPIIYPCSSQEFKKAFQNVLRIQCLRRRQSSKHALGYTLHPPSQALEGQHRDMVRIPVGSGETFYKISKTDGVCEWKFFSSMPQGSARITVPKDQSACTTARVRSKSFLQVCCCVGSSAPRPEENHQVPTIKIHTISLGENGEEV
# Rattus norvegicus [3] = test: Compound was evaluated for the inhibition of pergolide-induced reactions after 2 hr (administered subcutaneously); type: functional; settings: sc
# Outline: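 Male Wistar rats with unilateral 6-OHDA lesions; test compound given sc 2 h before pergolide (0.05 μmol/kg, sc) to induce contralateral circling. Each dose scored as percent of the rat's mean control sessions 1 week before and 1 week after the test, at least four rats per dose. ED50 by log-probit analysis.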
# Rattus norvegicus [4] = test: Compound was evaluated for the inhibition of quipazine-induced head twitches after 24 hr (administered subcutaneously); type: functional; settings: sc
# Outline: (§2)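 Male Wistar rats (Mol:Wist, SPF, 170–270 g), at least four per dose, dosed sc or po 2 or 24 h before quipazine (15 μmol/kg, sc). Head twitches counted 30–40 min after quipazine and expressed as percent of a quipazine-treated control group. ED50 by log-probit analysis.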
# Rattus norvegicus [5] = test: Compound was evaluated for the inhibition of quipazine-induced head twitches after 24 hr (administered perorally); type: functional; settings: po; outline: as §2
# D(2) dopamine receptor = D(2) dopamine receptor (Rattus norvegicus, UniProt P61169); test: Displacement of [3H]spiperone from Dopamine receptor D2 rat striatal membranes; type: cell membranes, Membrane; outline: as §1
# Sequence of D(2) dopamine receptor (P61169 whole entry): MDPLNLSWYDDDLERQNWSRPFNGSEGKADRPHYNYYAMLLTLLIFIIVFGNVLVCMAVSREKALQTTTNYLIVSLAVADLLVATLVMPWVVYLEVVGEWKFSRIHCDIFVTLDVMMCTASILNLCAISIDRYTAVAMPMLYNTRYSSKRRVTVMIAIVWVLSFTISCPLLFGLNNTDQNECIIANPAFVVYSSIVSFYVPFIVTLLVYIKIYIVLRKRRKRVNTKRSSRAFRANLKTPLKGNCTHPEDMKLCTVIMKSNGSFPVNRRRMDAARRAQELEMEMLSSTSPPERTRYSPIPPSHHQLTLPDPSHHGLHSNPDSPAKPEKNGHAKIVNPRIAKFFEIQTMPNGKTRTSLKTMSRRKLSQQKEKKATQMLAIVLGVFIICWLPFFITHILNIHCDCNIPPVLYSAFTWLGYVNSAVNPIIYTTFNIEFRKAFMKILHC
# Rattus norvegicus [6] = test: Compound was evaluated for the inhibition of quipazine-induced head twitches after 2 hr (administered subcutaneously); type: functional; settings: sc; outline: as §2
Compound,IC50 [1] [nM],IC50 [2] [nM],ED50 (Rattus norvegicus [3]) [µmol/kg],ED50 (Rattus norvegicus [4]) [µmol/kg],ED50 (Rattus norvegicus [5]) [µmol/kg],IC50 (D(2) dopamine receptor) [nM],ED50 (Rattus norvegicus [6]) [µmol/kg]
Cc1ccc2c(c1)c(-c1ccc(F)cc1)c(C)n2C1=CCN(CCN2CCNC2=O)CC1,2.8,1000,,,,,
CNC(=O)N(C)CCN1CCC(n2cc(-c3ccc(F)cc3)c3cc(C)ccc32)CC1,2.2,54,> 22,0.0021,0.004,1200,0.036
Cc1cccc2c1c(-c1ccc(F)cc1)cn2C1CCN(CCN2CCNC2=O)CC1,7.9,34,,,,200,
O=C1NCCN1CCN1CCC(n2cc(-c3ccc(F)cc3)c3cc(F)ccc32)CC1,3.2,19,,,,,
O=C1NCCN1CCN1CCC(n2cc(-c3ccc(F)cc3)c3cc(C(F)(F)F)ccc32)CC1,9.3,190,,,,2500,
O=C1NCCN1CCN1CCC(n2cc(-c3ccc(F)cc3)c3cc(Cl)ccc32)CC1,5.7,67,,,,,
Cc1ccc2c(c1)c(-c1ccc(F)cc1)cn2C1CCN(CCN2CCN(C(C)C)C2=O)CC1,2.7,280,> 18,0.014,0.019,,0.062
Cc1cccc2c(-c3ccc(F)cc3)cn(C3=CCN(CCN4CCNC4=O)CC3)c12,5.8,27,,,,530,
O=C1NCCN1CCN1CCC(n2cc(-c3ccc(F)cc3)c3ccc(Cl)cc32)CC1,1.9,11,9.3,0.68,,,0.3
O=C1NCCN1CCN1CCC(c2cn(-c3ccc(F)cc3)c3ccc(Cl)cc23)CC1 [SERTINDOLE],,3.4,,,,,
O=C1NCCN1CCN1CCC(n2cc(-c3ccc(F)cc3)c3ccccc32)CC1,3.1,6.3,,,,,
Cc1ccc2c(c1)c(-c1ccc(F)cc1)cn2C1CCN(C)CC1,4.5,190,,,,,
Cc1ccc2c(c1)c(-c1ccc(F)cc1)c(C)n2C1CCN(C)CC1,5.3,2700,> 30,0.028,0.046,,0.25
CC(C)N1CCN(CCN2CCC(c3cn(-c4ccc(F)cc4)c4cc(Cl)ccc34)CC2)C1=O,,70,,,,,
Cc1ccc2c(c1)c(-c1ccc(F)cc1)cn2N1CCN(C)CC1,15,500,,,,,
Cc1ccc2c(c1)c(-c1ccc(F)cc1)cn2C1CCN(CCN2CCNC2=O)CC1,1.6,71,> 24,0.0081,0.0041,,0.019
Cc1cccc2c(-c3ccc(F)cc3)cn(C3CCN(CCN4CCNC4=O)CC3)c12,3.6,23,,,,370,
Cc1ccc2c(c1)c(-c1ccc(F)cc1)c(C)n2C1CCN(CCN2CCNC2=O)CC1,3.4,2300,> 23,0.0041,0.038,,0.096
Cc1ccc2c(c1)c(-c1ccc(F)cc1)cn2C1=CCN(CCN2CCNC2=O)CC1,1.5,24,,,,280,
Cc1ccc2c(c1)c(-c1ccc(F)cc1)cn2C1CCN(CCNC(=O)N(C)C)CC1,2.3,89,,,,,
